The subject of data set [1] is MDA-MB-231. Nature of the data set: Cytotoxicity against human MDA-MB-231 cells after 48 hrs by neutral red dye assay. The class given is functional, cell-based.
The subject of data set [2] is HT-29. Put plainly: Cytotoxicity against human HT-29 cells after 48 hrs by neutral red dye assay. Format: functional, cell-based.
Data set [3] relates to T-24. Nature of the data set: Cytotoxicity against human T24 cells after 48 hrs by neutral red dye assay. Format: functional, cell-based.
Data set [4] relates to HT-29. Put plainly: Induction of apoptosis in human HT-29 cells assessed as DNA fragmentation after 48 hrs by ELISA relative to control. Format: functional. Summed up:
(§1)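 DNA fragmentation was measured with the Cell Death Detection ELISA Plus kit after treatment of cultured tumour cells. The signal is expressed relative to untreated control cultures, which are set to 1.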

The test system of data set [5] is MDA-MB-231. Put plainly: Induction of apoptosis in human MDA-MB-231 cells assessed as DNA fragmentation after 24 hrs by ELISA relative to control. The class given is functional. Summed up: as §1
Data set [6] concerns MDA-MB-231. Nature of the data set: Cytotoxicity against human MDA-MB-231 cells after 72 hrs by neutral red dye assay. Format: functional, cell-based. The settings on record: MDA-MB-231, 72 h. Summed up: (§2)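 Human tumour cells were grown as monolayers with 10% FBS and penicillin/streptomycin at 37 °C in 5% CO2 (HT-29 and T-24 in McCoy's, MDA-MB-231 in Leibovitz). They were exposed to compound in DMSO (≤0.5% v/v final) at screening concentrations of 20 and 100 μM for 72 h and read by neutral red uptake. Survival is relative to cells given DMSO only, in triplicate.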

Data set [7] can be described thus: Cytotoxicity against human CRL8799 cells assessed as cell survival at 20 to 100 uM after 72 hrs by neutral red dye assay. Format: cell-based. The conditions noted are these: read-out: Survival. In short, it runs like this: (§3)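 The non-tumoral lines were grown with 10% FBS plus penicillin/streptomycin, as monolayers at 37 °C in 5% CO2: CRL-8799 in MEG medium and CRL-11233 in BEGM. Compounds in DMSO (≤0.5% v/v final) were applied for 72 h. Survival was read by neutral red uptake against 0.5% DMSO solvent-treated controls, as the mean of triplicates.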

For data set [8], the system named is HT-29. Put plainly: Cytotoxicity against human HT-29 cells after 72 hrs by neutral red dye assay. Format: functional, cell-based. The conditions noted are these: HT-29, 72 h. Summed up: as §2
Data set [9] has as its system T-24. Put plainly: Induction of apoptosis in human T24 cells assessed as DNA fragmentation after 48 hrs by ELISA relative to control. The class given is functional. Summed up: as §1
In data set [10] the test system is MDA-MB-231. Nature of the data set: Cytotoxicity against human MDA-MB-231 cells assessed as cell survival at 100 uM after 72 hrs by neutral red dye assay. The class given is functional. The conditions noted are these: MDA-MB-231, 72 h, read-out: Survival. In short, it runs like this: (§4)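 HT-29 and T-24 cells were grown in McCoy's medium and MDA-MB-231 in Leibovitz, each with 10% FBS plus penicillin/streptomycin, as monolayers at 37 °C in 5% CO2. Compounds in DMSO (≤0.5% v/v final) were applied for 72 h. Survival was read by neutral red uptake against 0.5% DMSO-treated cells, as the mean of triplicates.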

The test system of data set [11] is T-24. Put plainly: Cytotoxicity against human T24 cells assessed as cell survival at 100 uM after 72 hrs by neutral red dye assay. Format: functional. The settings on record: T-24, 72 h, read-out: Survival. Summed up:
as §4

The test system of data set [12] is T-24. Nature of the data set: Induction of apoptosis in human T24 cells assessed as DNA fragmentation after 48 hrs by ELISA relative to camptothecin. The class given is functional.
Data set [13] concerns HT-29. Put plainly: Induction of apoptosis in human HT-29 cells assessed as DNA fragmentation after 48 hrs by ELISA relative to camptothecin. Format: functional.
Data set [14] can be described thus: Cytotoxicity against human CRL11233 cells assessed as cell survival at 20 to 100 uM after 72 hrs by neutral red dye assay. The conditions noted are these: read-out: Survival. The class given is cell-based. Summed up: as §3
In data set [15] the test system is HT-29. Put plainly: Cytotoxicity against human HT-29 cells assessed as cell survival at 100 uM after 72 hrs by neutral red dye assay. Format: functional. The settings on record: HT-29, 72 h, read-out: Survival. Summed up: as §4
In data set [16] the test system is T-24. Put plainly: Cytotoxicity against human T24 cells after 72 hrs by neutral red dye assay. Format: functional, cell-based. The conditions noted are these: T-24, 72 h. Summed up:
as §2

SMILES strings stand for the structures. The source made the active and inactive calls. The calls are words filed in the database; no cut-off is given here. Bounds are passed on as bounds.

For `CCCCCNc1nc(SCCCCC)nc2ncccc12`, the IC50 entry in data set [1], in data set [2] and in [3] was “Not Active” in each case. For the same compound, the result in [4] was inactive.

For `CC(C)Sc1nc(NCCCO)c2cccnc2n1`, the result in data set [5] and in data set [4] was inactive. The half-maximal inhibitory concentration (IC50) result in data set [1], in [2] and in data set [3] was “Not Active” in each case.

As for `CCSc1nc(NCCCCCO)c2cccnc2n1`, the IC50 result in data set [1], in data set [2] and in [3] was “Not Active” each time.

Turning to `c1ccc(CCNc2nc(NCCc3ccccn3)c3cccnc3n2)nc1`, the IC50 result in data set [1], in [2] and in data set [3] was “Not Active” each time.

As to `CCSc1nc(NCCCCO)c2cccnc2n1`, the half-maximal inhibitory concentration (IC50) entry in data set [1], in data set [2] and in data set [3] was “Not Active” throughout.

`c1ccc(CNc2ccnc(NCc3ccccc3)n2)cc1`: the results for the concentration for half-maximal inhibition (IC50) in data set [6], in data set [8] and in data set [16] were 1.9 µM, 17.2 µM and 6.1 µM, respectively. The result in [5] was inactive. Further, the values for the viability at 72 h, up to 100 µM in [7] and in data set [14] were 22% and 0%, respectively. The “fold change (FC)” value in data set [9] was determined as 6; in data set [12], 2.3; in data set [4], 7.4; in data set [13], 2.3. Moreover, the viability at 100 µM in [10], in data set [11] and in [15] was less than 45% each time.

Regarding `OCCCCNc1nc(NCCCCO)c2cccnc2n1`, the IC50 entry in [1], in data set [2] and in [3] was “Not Active” each time.

The record behind these values is ChEMBL document CHEMBL1821616, “New insights into the structural requirements for pro-apoptotic agents based on 2,4-diaminoquinazoline, 2,4-diaminopyrido[2,3-d]pyrimidine and 2,4-diaminopyrimidine derivatives” (Eur J Med Chem, 2011).
